According to ChEMBL document CHEMBL4371064, “Erythrofordins D and E, two new cassaine-type diterpenes from Erythrophleum suaveolens” (2019):

Assays:
Assay type in all cases: functional
[1] = test system: SW-620; test: Growth inhibition of human SW620 cells incubated for 48 hrs by sulforhodamine B assay; settings: SW-620, 48 h
Procedure, shortened: (§1)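 Tested in the NCI 60-human-tumour-cell-line screen using the five-dose format. GI₅₀ was derived from each cell line's dose-response. TGI and LC₅₀ were derived from the same dose-response data.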

[2] = test system: SN12C; test: Growth inhibition of human SN12C cells incubated for 48 hrs by sulforhodamine B assay
Procedure, shortened: (§2)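 Run in the NCI-60 human tumour cell line panel with dose-response testing. GI50 was determined for each cell line from its dose-response data.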

[3] = test system: COLO 205; test: Growth inhibition of human COLO205 cells incubated for 48 hrs by sulforhodamine B assay; settings: COLO 205, 48 h; procedure, shortened: as §2
[4] = test system: RPMI-8226; test: Growth inhibition of human RPMI8226 cells incubated for 48 hrs by sulforhodamine B assay; settings: RPMI-8226, 48 h; procedure, shortened: as §2
[5] = test system: SK-MEL-2; test: Growth inhibition of human SK-MEL-2 cells incubated for 48 hrs by sulforhodamine B assay; settings: SK-MEL-2, 48 h; procedure, shortened: as §2
[6] = test system: U-251; test: Growth inhibition of human U251 cells incubated for 48 hrs by sulforhodamine B assay; settings: U-251, 48 h; procedure, shortened: as §1
[7] = test system: OVCAR-4; test: Growth inhibition of human OVCAR4 cells incubated for 48 hrs by sulforhodamine B assay; settings: OVCAR-4, 48 h; procedure, shortened: as §2
[8] = test system: SK-OV-3; test: Growth inhibition of human SKOV3 cells incubated for 48 hrs by sulforhodamine B assay; settings: SK-OV-3, 48 h; procedure, shortened: as §2
[9] = test system: HT-29; test: Growth inhibition of human HT-29 cells incubated for 48 hrs by sulforhodamine B assay; settings: HT-29, 48 h; procedure, shortened: as §2
[10] = test system: MDA-MB-231; test: Growth inhibition of human MDA-MB-231 cells incubated for 48 hrs by sulforhodamine B assay; settings: MDA-MB-231, 48 h; procedure, shortened: as §2
[11] = test system: NCI-H322M; test: Growth inhibition of human NCI-H322M cells incubated for 48 hrs by sulforhodamine B assay; procedure, shortened: as §2
[12] = test system: Malme-3M; test: Growth inhibition of human MALME-3M cells incubated for 48 hrs by sulforhodamine B assay; procedure, shortened: as §2
[13] = test system: OVCAR-8; test: Growth inhibition of human OVCAR8 cells incubated for 48 hrs by sulforhodamine B assay; settings: OVCAR-8, 48 h; procedure, shortened: as §2
[14] = test system: HCC 2998; test: Growth inhibition of human HCC2998 cells incubated for 48 hrs by sulforhodamine B assay; settings: HCC 2998, 48 h; procedure, shortened: as §2
[15] = test system: MCF7; test: Growth inhibition of human MCF7 cells incubated for 48 hrs by sulforhodamine B assay; settings: MCF7, 48 h; procedure, shortened: as §2
[16] = test system: T47D; test: Growth inhibition of human T47D cells incubated for 48 hrs by sulforhodamine B assay; procedure, shortened: as §1
[17] = test system: NCI-H226; test: Growth inhibition of human NCI-H226 cells incubated for 48 hrs by sulforhodamine B assay; settings: NCI-H226, 48 h; procedure, shortened: as §2
[18] = test system: HCT-116; test: Growth inhibition of human HCT116 cells incubated for 48 hrs by sulforhodamine B assay; settings: HCT-116, 48 h; procedure, shortened: as §2
[19] = test system: EKVX; test: Growth inhibition of human EKVX cells incubated for 48 hrs by sulforhodamine B assay; procedure, shortened: as §2
[20] = test system: SF-295; test: Growth inhibition of human SF295 cells incubated for 48 hrs by sulforhodamine B assay; settings: SF-295, 48 h; procedure, shortened: as §2
[21] = test system: A498; test: Growth inhibition of human A498 cells incubated for 48 hrs by sulforhodamine B assay; settings: A498, 48 h
Procedure, shortened: (§3)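 Run within the NCI-60 human tumour cell line panel as a dose-response screen. For each cell line the readouts are GI50, TGI and LC50. Per-line log values also feed a mean-graph analysis, in which the arithmetic mean of the log values across all lines is subtracted from each line's log value.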

[22] = test system: HL-60(TB); test: Growth inhibition of human HL-60(TB) cells incubated for 48 hrs by sulforhodamine B assay; settings: HL-60, 48 h; procedure, shortened: as §3
[23] = test system: NCI-H522; test: Growth inhibition of human NCI-H522 cells incubated for 48 hrs by sulforhodamine B assay; settings: NCI-H522, 48 h; procedure, shortened: as §2
[24] = test system: A549; test: Growth inhibition of human A549/ATCC cells incubated for 48 hrs by sulforhodamine B assay; settings: A549, 48 h; procedure, shortened: as §2
[25] = test system: UACC-257; test: Growth inhibition of human UACC257 cells incubated for 48 hrs by sulforhodamine B assay; settings: UACC-257, 48 h; procedure, shortened: as §1
[26] = test system: K562; test: Growth inhibition of human K562 cells incubated for 48 hrs by sulforhodamine B assay; settings: K562, 48 h; procedure, shortened: as §2
[27] = test system: SF-268; test: Growth inhibition of human SF268 cells incubated for 48 hrs by sulforhodamine B assay; settings: SF-268, 48 h; procedure, shortened: as §2
[28] = test system: SF-539; test: Growth inhibition of human SF539 cells incubated for 48 hrs by sulforhodamine B assay; settings: SF-539, 48 h; procedure, shortened: as §2
[29] = test system: RXF 393; test: Growth inhibition of human RXF393 cells incubated for 48 hrs by sulforhodamine B assay; settings: RXF 393, 48 h; procedure, shortened: as §2
[30] = test system: M14; test: Growth inhibition of human M14 cells incubated for 48 hrs by sulforhodamine B assay; settings: M14, 48 h; procedure, shortened: as §2
[31] = read-out: pLC50 (the source's name) (converted)

## COC(=O)/C=C1\CC[C@H]2[C@@H](CC(=O)[C@H]3C(C)(C)[C@@H](O)CC[C@]23C)[C@H]1C
[1]
  GI50: 1.74 µM
  LC50: > 34.7 µM
[1]; read-out: pTGI (converted)
  TGI: 10 µM
[2]
  GI50: 1.1 µM
  LC50: > 34.7 µM
[2]; read-out: pTGI (converted)
  TGI: 5.89 µM
[3]
  GI50: 10.5 µM
  LC50: > 34.7 µM
[3]; read-out: pTGI (converted)
  TGI: > 34.7 µM
[4]
  GI50: 8.91 µM
  LC50: > 34.7 µM
[4]; read-out: pTGI (converted)
  TGI: > 34.7 µM
[5]
  GI50: 7.41 µM
  LC50 (concentration killing 50% of cells): > 34.7 µM
[5]; read-out: pTGI (converted)
  TGI: 28.8 µM
[6]
  GI50: 1.7 µM
  LC50: 19.5 µM
[6]; read-out: pTGI (converted)
  TGI: 6.76 µM
[7]
  GI50: 3.72 µM
  LC50: > 34.7 µM
[7]; read-out: pTGI (converted)
  TGI: 12.3 µM
[8]
  GI50: 8.51 µM
  LC50: > 34.7 µM
[8]; read-out: pTGI (converted)
  TGI: 22.9 µM
[9]
  GI50: 2.24 µM
[9]; [31]
  CC50: > 34.7 µM
[9]; read-out: pTGI (converted)
  TGI: 10.7 µM
[10]
  GI50: 10.2 µM
  LC50: > 34.7 µM
[10]; read-out: pTGI (converted)
  TGI: > 34.7 µM
[11]
  GI50: 1.35 µM
  LC50: > 34.7 µM
[11]; read-out: pTGI (converted)
  TGI: 9.55 µM
[12]
  GI50: 1.48 µM
  LC50: 24.5 µM
[12]; read-out: pTGI (converted)
  TGI: 7.08 µM
[13]
  GI50: 1.38 µM
  LC50: > 34.7 µM
[13]; read-out: pTGI (converted)
  TGI: 7.24 µM
[14]
  GI50: 10.7 µM
  LC50: > 34.7 µM
[14]; read-out: pTGI (converted)
  TGI: > 34.7 µM
[15]
  GI50: 1.62 µM
[15]; [31]
  CC50: > 34.7 µM
[15]; read-out: pTGI
  TGI: > 34.7 µM
[16]
  GI50: 5.37 µM
  LC50: > 34.7 µM
[16]; read-out: pTGI (converted)
  TGI: 21.9 µM
[17]
  GI50: 4.79 µM
  LC50: 25.1 µM
[17]; read-out: pTGI (converted)
  TGI: 11 µM
[18]
  GI50: 1.41 µM
  LC50: > 34.7 µM
[18]; read-out: pTGI (converted)
  TGI: 6.31 µM
[19]
  GI50: 0.871 µM
  LC50: 11 µM
[19]; read-out: pTGI (converted)
  TGI: 2.69 µM
[20]
  GI50: 1.45 µM
  LC50: > 34.7 µM
[20]; read-out: pTGI (converted)
  TGI: 7.59 µM
[21]
  LC50: > 34.7 µM
[21]; read-out: pTGI (converted)
  TGI: 14.8 µM
[22]
  GI50: 5.37 µM
  LC50: > 34.7 µM
[22]; read-out: pTGI (converted)
  TGI: 21.4 µM
[23]
  GI50: 0.741 µM
  LC50: 27.5 µM
[23]; read-out: pTGI (converted)
  TGI: 2.29 µM
[24]
  GI50: 0.603 µM
  LC50: 2.09 µM
[24]; read-out: pTGI (converted)
  TGI: 1.12 µM
[25]
  GI50: 6.03 µM
  LC50: > 34.7 µM
[25]; read-out: pTGI (converted)
  TGI: 16.2 µM
[26]
  GI50: 5.13 µM
  LC50: > 34.7 µM
[26]; read-out: pTGI (converted)
  TGI: 28.8 µM
[27]
  GI50: 1.17 µM
  LC50: 14.5 µM
[27]; read-out: pTGI (converted)
  TGI: 4.47 µM
[28]
  GI50: 1.35 µM
  LC50: 16.2 µM
[28]; read-out: pTGI (converted)
  TGI: 5.5 µM
[29]
  GI50: 0.933 µM
[29]; [31]
  CC50: > 34.7 µM
[29]; read-out: pTGI (converted)
  TGI: 3.31 µM
[30]
  GI50: 10 µM
  LC50: > 34.7 µM
[30]; read-out: pTGI (converted)
  TGI: > 34.7 µM
